In ChEMBL document CHEMBL1649090, “Discovery of (7R)-14-cyclohexyl-7-{[2-(dimethylamino)ethyl](methyl) amino}-7,8-dihydro-6H-indolo[1,2-e][1,5]benzoxazocine-11-carboxylic acid (MK-3281), a potent and orally bioavailable finger-loop inhibitor of the hepatitis C virus NS5B polymerase” (J Med Chem, 2011):
Active and inactive are the calls of the source. The calls are words filed in the database; no cut-off is given here.

What was measured:
[1] = AUC in dog at 2 mg/kg, po; format: ADME, organism-based, Canis lupus familiaris; set-up: dose 2 mg/kg, route oral; conditions: plasma
How it was run: (§1)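 Single-dose PK of the bis-HCl salt, n = 3 per species (dog po n = 2). Intravenous doses: rat 3, dog 1, rhesus 2 mg/kg, in DMSO/PEG400/water 20%/60%/20%. Oral doses: rat 3, dog 2, rhesus 4 mg/kg, in PEG400 for rat and dog and PEG400/water 70%/30% for rhesus.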

[2] = Oral bioavailability in Sprague-Dawley rat at 3 mg/kg; format: ADME, organism-based; conditions: in vivo
How it was run: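 Single-dose rat PK with the compound given as its TFA salt to Sprague-Dawley rats (n = 3) in DMSO/PEG400/water 20%/60%/20%. Dosing was 3 mg/kg iv and 3 mg/kg po.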

[3] = Plasma protein binding in human; format: ADME, cell-free; conditions: read-out: PPB (converted)
Cytochrome P450 3A4 = Cytochrome P450 3A4 (Homo sapiens, UniProt P08684); assay: Inhibition of CYP3A4 up to 50 uM; format: ADME
Chain of Cytochrome P450 3A4 (P08684 whole entry): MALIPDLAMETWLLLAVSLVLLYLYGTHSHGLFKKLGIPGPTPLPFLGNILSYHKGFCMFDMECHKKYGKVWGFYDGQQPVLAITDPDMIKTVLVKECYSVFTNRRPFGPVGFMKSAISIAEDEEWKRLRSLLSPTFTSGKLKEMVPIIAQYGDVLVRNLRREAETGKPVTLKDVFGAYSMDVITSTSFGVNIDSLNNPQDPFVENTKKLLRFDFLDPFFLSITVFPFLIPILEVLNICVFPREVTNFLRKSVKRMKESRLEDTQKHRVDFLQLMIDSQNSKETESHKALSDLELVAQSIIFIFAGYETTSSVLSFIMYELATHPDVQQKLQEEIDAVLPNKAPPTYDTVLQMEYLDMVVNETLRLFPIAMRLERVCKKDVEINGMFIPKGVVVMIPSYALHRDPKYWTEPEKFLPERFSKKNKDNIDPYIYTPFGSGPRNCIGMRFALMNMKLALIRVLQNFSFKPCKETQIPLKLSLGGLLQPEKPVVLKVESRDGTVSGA

[4] = Terminal half life in dog at 1 mg/kg, iv and 2 mg/kg, po; format: ADME, organism-based, Canis lupus familiaris; conditions: in vivo
How it was run: (§2)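 Single iv and single oral doses, given as the bis-HCl salt, in rat, dog and rhesus, n = 3 per species (dog oral n = 2). The iv vehicle was DMSO/PEG400/water 20%/60%/20%. Oral vehicle was PEG400 for rat and dog and PEG400/water 70%/30% for rhesus. Values are mean ± SD.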

[5] = Volume of distribution at steady state in dog at 1 mg/kg, iv and 2 mg/kg, po; format: ADME, organism-based, Canis lupus familiaris; conditions: in vivo, read-out: Vdss; how it was run: as §2
[6] = Plasma concentration in HCV1b infected humanized uPA+/+-SCID mouse at 50 mg/kg, ip bid for 4 days measured 12 hrs after last post dose; format: ADME, organism-based; set-up: dose 50 mg/kg, route intraperitoneal
How it was run: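 Three humanized uPA+/+-SCID mice infected with genotype 1b HCV received 10 or 50 mg/kg ip twice daily for 4 days, in PEG400/water 30%/70%. Trough plasma concentration was taken 12 h after the last dose.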

[7] = Intrinsic clearance in rat liver microsomes assessed per mg of protein in presence of UDPGA; format: ADME, Microsome
Hepatitis C virus [8] = assay: Antiviral activity against HCV1b infected in humanized uPA+/+-SCID mouse assessed as reduction of plasma viral RNA level at 10 mg/kg, ip bid for 4 days; format: functional, Hepacivirus hominis; conditions: route intraperitoneal
How it was run: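 Chimeric uPA+/+-SCID mice with human hepatocytes, infected with genotype 1b HCV, were dosed twice daily. The drop in plasma HCV RNA is given as mean log10. Plasma drug concentration was measured 12 h after the last dose.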

[9] = Clearance in rhesus monkey at 2 mg/kg, iv and 4 mg/kg, po; format: ADME, organism-based, Macaca mulatta; conditions: in vivo; how it was run: as §1
[10] = Volume of distribution at steady state in Sprague-Dawley rat at 3 mg/kg, iv and 3 mg/kg, po; format: ADME, organism-based; conditions: in vivo, read-out: Vdss; how it was run: as §2
[11] = Cmax in rhesus monkey at 2 mg/kg, iv and 4 mg/kg, po; format: ADME, organism-based, Macaca mulatta; conditions: in vivo; how it was run: as §1
[12] = Oral bioavailability in rhesus monkey at 4 mg/kg; format: ADME, organism-based, Macaca mulatta; conditions: in vivo; how it was run: as §1
[13] = Drug level in Sprague-Dawley rat liver at 3 mg/kg, po after 6 hrs; format: ADME, organism-based; set-up: dose 3 mg/kg, route oral; conditions: read-out: Drug uptake
How it was run: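 Sprague-Dawley rats (n = 3) received the compound as its TFA salt in DMSO/PEG400/water 20%/60%/20%, as a single iv dose of 3 mg/kg or a single oral dose of 3 mg/kg. Liver tissue and plasma concentrations were measured 6 h after the oral dose.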

Hepatitis C virus [14] = assay: Antiviral activity against HCV2a; format: functional, organism-based, Hepacivirus hominis; conditions: genotype 2a
Mus musculus = assay: Toxicity in SCID mouse assessed as change in organ weight at 50 mg/kg, ip bid for 5 days; format: organism-based; set-up: dose 50 mg/kg, route intraperitoneal; conditions: in vivo, 120 h
How it was run: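 Non-infected SCID mice (n = 3) received 50 mg/kg by intraperitoneal injection twice daily for five consecutive days, as a tolerability run before the infected-mouse study. Body and organ weights were checked for gross changes. Plasma compound levels were measured 12 h after the last dose.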

Hepatitis C virus [15] = assay: Antiviral activity against HCV3a; format: functional, organism-based, Hepacivirus hominis; conditions: genotype 3a
[16] = Cmax in Sprague-Dawley rat at 3 mg/kg, iv and 3 mg/kg, po; format: ADME, organism-based; conditions: in vivo; how it was run: as §1
[17] = biological target: T1, Nuclear receptor subfamily 1 group I member 2 (Homo sapiens, UniProt O75469); assay: Inhibition of PXR activation up to 50 uM
T1 sequence (O75469 whole entry): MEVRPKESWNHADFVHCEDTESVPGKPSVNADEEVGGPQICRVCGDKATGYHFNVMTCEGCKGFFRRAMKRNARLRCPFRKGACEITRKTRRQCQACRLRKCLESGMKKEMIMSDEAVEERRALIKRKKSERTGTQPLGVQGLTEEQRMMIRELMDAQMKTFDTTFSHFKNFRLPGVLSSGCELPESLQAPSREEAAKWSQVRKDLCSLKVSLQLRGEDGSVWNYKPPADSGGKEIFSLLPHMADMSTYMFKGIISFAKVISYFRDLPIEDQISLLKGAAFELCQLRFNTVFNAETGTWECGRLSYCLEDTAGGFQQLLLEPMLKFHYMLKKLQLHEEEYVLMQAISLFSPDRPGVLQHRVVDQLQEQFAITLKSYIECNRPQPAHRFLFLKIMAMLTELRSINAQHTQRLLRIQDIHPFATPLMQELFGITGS

[18] = Intrinsic clearance in dog liver microsomes assessed per mg of protein; format: ADME, Canis lupus familiaris, Microsome
[19] = Clearance in dog at 1 mg/kg, iv and 2 mg/kg, po; format: ADME, organism-based, Canis lupus familiaris; conditions: in vivo; how it was run: as §1
Hepatitis C virus [20] = assay: Antiviral activity against HCV1b infected in humanized uPA+/+-SCID mouse assessed as reduction of plasma viral RNA level at 50 mg/kg, ip bid for 4 days; format: functional, Hepacivirus hominis; conditions: route intraperitoneal
How it was run: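 Three chimeric uPA+/+-SCID mice with human hepatocytes, infected with genotype 1b HCV, received the dose intraperitoneally twice daily for 4 days in PEG400/water 30%/70%. Three vehicle-only mice were dosed for four days as controls. Plasma HCV RNA change is reported per animal and as mean, in log10 (lower limit 315 IU/mL). Follow-up ran to day 21. Plasma trough drug was measured 12 h after the last dose.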

[21] = Terminal half life in Sprague-Dawley rat at 3 mg/kg, iv and 3 mg/kg, po; format: ADME, organism-based; conditions: in vivo; how it was run: as §1
[22] = biological target: DNA polymerase beta (Homo sapiens) (UniProt P06746); assay: Inhibition of human DNA polymerase beta up to 50 uM
[23] = Terminal half life in rhesus monkey at 2 mg/kg, iv and 4 mg/kg, po; format: ADME, organism-based, Macaca mulatta; conditions: in vivo; how it was run: as §2
[24] = Clearance in Sprague-Dawley rat at 3 mg/kg, iv and 3 mg/kg, po; format: ADME, organism-based; conditions: in vivo; how it was run: as §1
Hepatitis C virus [25] = assay: Antiviral activity against HCV1b infected in human Huh-7 cells assessed as inhibition of viral RNA replication after 96 hrs by ELISA assay in presence of 10% fetal calf serum; format: functional, organism-based, Hepacivirus hominis; conditions: genotype 1b, Huh-7, 96 h
Hepatitis C virus [26] = assay: Antiviral activity against HCV2b; format: functional, organism-based, Hepacivirus hominis; conditions: genotype 2b
[27] = Intrinsic clearance in human liver microsomes assessed per mg of protein; format: ADME, Microsome
Homo sapiens = organism: Homo sapiens; assay: Inhibition of human DNA polymerase gamma up to 50 uM
[28] = Intrinsic clearance in dog liver microsomes assessed per mg of protein presence of UDPGA; format: ADME, Canis lupus familiaris, Microsome
[29] = biological target: Protein kinase C alpha type (Homo sapiens, UniProt P17252); assay: Inhibition of PKCalpha

Compound `CN(C)CCN(C)[C@H]1COc2ccccc2-c2c(C3CCCCC3)c3ccc(C(=O)O)cc3n2C1` [MK-3281] has an AUC [1] of 8.6 µM·h, a bioavailability [2] of 49% and a fraction unbound [3] of 0.031. The “inhibition (INH)” value (Cytochrome P450 3A4) was “Not Active”, the half-life [4] was 6.1 h and the Vd [5] was 2.6 L/kg. The concentration at 12 h [6] was 2600 nM, the microsomal CLint [7] was less than 4 µL/min/mg and the “fold change (FC)” value (Hepatitis C virus [8]) was 1.4. It also gave a clearance [9] of 7 mL/min/kg, a Vd [10] of 3.7 L/kg and a Cmax [11] of 800 nM. For the same compound, the bioavailability [12] was 35%, the concentration at 6 h [13] was 420 nM and the EC50 (Hepatitis C virus [14]) was 2020 nM. For the same compound, the Activity (Mus musculus) was “Non-toxic”, the EC50 (Hepatitis C virus [15]) was 37 nM and the Cmax [16] was 500 nM. The “inhibition (INH)” value [17] was “Not Active”, the microsomal CLint [18] was 3 µL/min/mg and the clearance [19] was 7 mL/min/kg. For the same compound, the “fold change (FC)” value (Hepatitis C virus [20]) was 3.13, the half-life [21] was 3.4 h and the inhibition [22] was “inactive”. The half-life [23] was 5.7 h, the clearance [24] was 22 mL/min/kg and the EC50 (Hepatitis C virus [25]) was 38 nM. The EC50 (Hepatitis C virus [26]) was 1830 nM, the microsomal CLint [27] was 7 µL/min/mg and the inhibition (Homo sapiens) was “inactive”. It also gave a microsomal CLint [28] of less than 4 µL/min/mg and an IC50 [29] of 59000 nM.
